From paper PMC10336577 (Saudi Pharmaceutical Journal : SPJ, 2023)
Values after ≈ are worked out from the molar mass of the structure shown. Values joined by “and” are separate entries in the source; they are usually repeats but may differ in a detail not shown here. Identical values can stand only once. Like-named read-outs stand apart in the source and are kept apart here.

Assays:
[1] = test system: PLC/PRF/5 hepatocellular carcinoma cell line; settings: 100 µM; ref Refolo et al., 2018; cited from earlier work
[2] = test system: SK-BR-3 human breast cancer cell line; settings: read-out: IC50, SK-BR-3; ref Bender and Atalay, 2018; cited from earlier work
[3] = test system: BT-20 human breast cancer cell line; settings: read-out: IC50, BT-20; ref Bender and Atalay, 2018; cited from earlier work
[4] = test system: breast cancer cell lines (MCF-7 and MDA-MB-231); assay: MTT cytotoxicity on the breast cancer cell lines; type: cell-based; settings: MCF-7 and MDA-MB-231, MTT
MDA-MB-231 cell line [5] = assay: MTT cytotoxicity assay, MDA-MB-231; type: cell-based; settings: for IC50: Homo sapiens, MDA-MB-231, 24 h, read-out: IC50, MDA-MB-231
Method in brief: (§1)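 Human lines were obtained from ATCC. MCF-7 and MDA-MB-231 were grown in DMEM with 10% FBS, and MCF-10A in DMEM-F12 with 10% FBS, all at 37 °C, 5% CO2. Cells were seeded at 1×10^4 per well, given varying concentrations of extract or test compound, and PBS-washed after 24 h. MTT was applied for 4 h at 37 °C and formazan dissolved in DMSO, with absorbance read at 570 nm. Hydrogen peroxide was the positive control. Runs were done in triplicate, with % viability and IC50 calculated.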

MDA-MB-231 cell line [6] = assay: Annexin V-FITC/PI flow cytometry, MDA-MB-231; type: cell-based; settings: 48 h; for viable cells, MDA-MB-231: quadrant LL, highest doses of compounds; for early apoptotic cells, MDA-MB-231: quadrant LR; for necrotic cells, MDA-MB-231: quadrant UL; for late apoptotic cells, MDA-MB-231: quadrant UR
MCF-7 cell line [7] = assay: MTT cytotoxicity assay, MCF-7; type: cell-based; settings: for IC50: Homo sapiens, MCF7, 24 h, read-out: IC50, MCF-7
Method in brief: as §1

[8] = test system: MDA-MB-468 human breast cancer cell line; settings: read-out: IC50, MDA-MB-468; ref Bender and Atalay, 2018; cited from earlier work
[9] = test system: HepG2 hepatocellular carcinoma cell line; settings: 100 µM; ref Refolo et al., 2018; cited from earlier work
[10] = test system: MCF-10A non-tumorigenic breast epithelial cell line; assay: MTT cytotoxicity assay, MCF-10A; type: cell-based; settings: 24 h; for IC50: Homo sapiens, MCF-10A, read-out: IC50, MCF-10A
Method in brief: as §1

[11] = test system: A549 human non-small cell lung cancer cell line; settings: ref Yang et al., 2017, cited from earlier work
[12] = test system: MIA PaCa-2 pancreatic cancer cell line; settings: read-out: IC50, MIA PaCa-2; ref Boukes and Venter, 2016; cited from earlier work
[13] = test system: INS-1 pancreatic cancer cell line; settings: read-out: IC50, INS-1; ref Boukes and Venter, 2016; cited from earlier work
[14] = test system: HEP-G2 hepatocellular carcinoma cells; settings: 25–400 μg/mL, 72 h, MTT assay; ref Gevrenova et al., 2016; cited from earlier work
[15] = test system: IGROV-1 human ovary cell line; settings: ref Znati et al., 2014; cited from earlier work
[16] = test system: OVCAR-3 human ovary cell line; settings: ref Znati et al., 2014; cited from earlier work
[17] = test system: HCT-116 human colon cancer cell line; settings: ref Znati et al., 2014; cited from earlier work
[18] = test system: DU-145 prostate cancer cell line; settings: ref Manthey and Guthrie, 2002; cited from earlier work
[19] = test system: DU145 prostate cancer cell; settings: ref Lewinska et al., 2015, cited from earlier work
[20] = test system: HT-29 colon cancer cell line; settings: ref Manthey and Guthrie, 2002; cited from earlier work
cells = assay: Cell death type; type: cell-based
Method in brief: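 MCF-7, MDA-MB-231 and MCF-10A cells were seeded at 3×10^5 cells per well in six-well plates and held 24 h at 37 °C, 5% CO2. They were exposed 48 h to the highest test-compound doses, trypsinised, PBS-washed and pelleted at 1500 rpm for 5 min. Cells were stained with Annexin V-FITC/PI in 1X binding buffer for 15 min at 37 °C in the dark, then run by flow cytometry. Viable, early/late apoptotic and necrotic cells are given as % of total, in triplicate.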

A431 cells = settings: MTT assay; ref Buddhan and Manoharan, 2017; cited from earlier work
[21] = test system: SK-MEL5 melanoma cancer cell line; settings: ref Manthey and Guthrie, 2002; cited from earlier work
[22] = test system: DMS-114 human lung cancer cell line; settings: ref Manthey and Guthrie, 2002; cited from earlier work
MCF-7 cell line [23] = assay: Annexin V-FITC/PI flow cytometry, MCF-7; type: cell-based; settings: 48 h
[24] = test system: SGC-7901 human gastric cancer cell line; settings: ref Sun et al. 2006; cited from earlier work
[25] = test system: HeLa human uterine carcinoma; settings: ref Sun et al. 2006; cited from earlier work
[26] = test system: Bel-7402 human hepatocellular carcinoma; settings: ref Sun et al. 2006; cited from earlier work
[27] = test system: A375-S2 human malignant melanoma; settings: ref Sun et al. 2006; cited from earlier work
[28] = test system: HT-1080 fibrosarcoma cell line; settings: ref Rajendra et al., 2011, cited from earlier work
[29] = MTT assay, 24 h, ± standard deviation

O=C(/C=C/c1ccc(O)c(O)c1)O[C@@H]1C[C@](O)(C(=O)O)C[C@@H](O)[C@H]1O [Compound 5, Chlorogenic acid]
effect on Regorafenib-mediated cell growth inhibition, PLC/PRF/5 [1]: enhanced
IC50 [2]: 882 µM
IC50 [3]: 1100 µM
concentration up to which no cytotoxic activity was shown [4]: > 360 µg/mL
IC50 (MDA-MB-231 cell line [5]): 361 ± 4.83 µg/mL (≈ 1020 µM)
viable cells, MDA-MB-231 (MDA-MB-231 cell line [6]): 51%
IC50 (MCF-7 cell line [7]): 371 ± 9.49 µg/mL (≈ 1050 µM)
IC50 [8]: 940 µM
effect on Regorafenib-mediated cell growth inhibition, HepG2 [9]: enhanced
IC50 [10]: 356 ± 19.1 µg/mL (≈ 1010 µM)

O=c1c(O[C@@H]2O[C@H](CO)[C@H](O)[C@H](O)[C@H]2O)c(-c2ccc(O)c(O)c2)oc2cc(O)cc(O)c12 [Compound 3, Quercetin-3-O-galactoside]
cell viability of A549 ([11]; 10–100 µM, time- and dose-dependent): inhibited cell viability
percentage of apoptotic cells, A549 ([11]; 24 h, dose-dependent): significant increase
concentration up to which no cytotoxic activity was shown [4]: > 100 µg/mL
IC50 (MDA-MB-231 cell line [5]): 141 ± 14 µg/mL (≈ 304 µM)
viable cells, MDA-MB-231 (MDA-MB-231 cell line [6]): 46%
early apoptotic cells, MDA-MB-231 (MDA-MB-231 cell line [6]): 22%
necrotic cells, MDA-MB-231 (MDA-MB-231 cell line [6]): 6%
late apoptotic cells, MDA-MB-231 (MDA-MB-231 cell line [6]): 26%
IC50 (MCF-7 cell line [7]): 147 ± 7.32 µg/mL (≈ 317 µM)
IC50 [12]: 50 µM
IC50 [10]: 127 ± 12.5 µg/mL (≈ 273 µM)
IC50 [13]: 50 µM

COc1cc(-c2oc3cc(O)cc(O)c3c(=O)c2O[C@@H]2O[C@H](CO[C@@H]3O[C@@H](C)[C@H](O)[C@@H](O)[C@H]3O)[C@@H](O)[C@H](O)[C@H]2O)ccc1O [Compound 2, Isorhamnetin-3-O-rutinoside]
hepatoprotective activity, HEP-G2 [14]: no significant hepatoprotective activity
IC50 (MDA-MB-231 cell line [5]): 77.8 ± 39.9 µg/mL (≈ 125 µM)
viable cells, MDA-MB-231 (MDA-MB-231 cell line [6]): 63%
IC50 (MCF-7 cell line [7]): 137 ± 8.62 µg/mL (≈ 220 µM)
concentration up to which no cytotoxic activity was shown, IGROV-1 [15]: > 100 µM
concentration up to which no cytotoxic activity was shown, OVCAR-3 [16]: > 100 µM
concentration up to which no cytotoxic activity was shown, HCT-116 [17]: > 100 µM
IC50 [10]: 133 ± 23.5 µg/mL (≈ 214 µM)

COc1ccc(-c2cc(=O)c3c(O)cc(O[C@@H]4O[C@H](CO[C@@H]5O[C@@H](C)[C@H](O)[C@@H](O)[C@H]5O)[C@@H](O)[C@H](O)[C@H]4O)cc3o2)cc1O [Compound 1, Diosmetin-7-O-rutinoside]
concentration up to which no cytotoxic activity was shown, DU-145 [18]: > 200 µM
DU145 cell viability ([19]; 50 µM): 70%
DU145 cell viability ([19]; 250 µM): 40%
concentration up to which no cytotoxic activity was shown, HT-29 [20]: > 200 µM
IC50 (MDA-MB-231 cell line [5]): 12.9 ± 12.2 µg/mL (≈ 21.2 µM)
type of cell death causing the cytotoxic effect (cells): necrosis
IC50, A431 (A431 cells): 45 µg/mL (≈ 73.9 µM)
viable cells, MDA-MB-231 (MDA-MB-231 cell line [6]): 56%
concentration up to which no cytotoxic activity was shown, SK-MEL5 [21]: > 200 µM
IC50 (MCF-7 cell line [7]): 13.7 ± 11 µg/mL (≈ 22.4 µM)
concentration up to which no cytotoxic activity was shown, DMS-114 [22]: > 200 µM
IC50 [10]: 8.66 ± 20.5 µg/mL (≈ 14.2 µM)

OO [Compound H2O2, hydrogen peroxide, reference compound]
percentage of cell death, MCF-7 (MCF-7 cell line [23]; doses as b44): 70%
viable cells, MCF-7 (MCF-7 cell line [23]; quadrant LL, H2O2 17, Compound 1 24, 2 156, 3 372, 4 30, 5 710, 6 60 µg/mL): 30%
IC50, MDA-MB-231 (MDA-MB-231 cell line [5]; [29]): 8.48 ± 3.53 µg/mL and 11.86 ± 2.43 µg/mL and 11.45 ± 1.52 µg/mL
percentage of cell death, MDA-MB-231 (MDA-MB-231 cell line [6]): 79%
viable cells, MDA-MB-231 (MDA-MB-231 cell line [6]): 21%
IC50, MCF-7 (MCF-7 cell line [7]; [29]): 7.45 ± 12.77 µg/mL and 10.11 ± 0.90 µg/mL and 11.97 ± 6.72 µg/mL and 9.91 ± 0.31 µg/mL
IC50, MCF-10A ([10]; MTT assay, ± standard deviation): 10.32 ± 3.60 µg/mL and 11.40 ± 3.60 µg/mL and 9.77 ± 8.56 µg/mL and 12.58 ± 9.77 µg/mL

O=C(O)/C=C/c1ccc(O)c(O)c1 [Compound 4, Caffeic acid]
concentration up to which no cytotoxic activity was shown, SGC-7901 [24]: > 100 µg/mL
early apoptotic cells, MCF-7 (MCF-7 cell line [23]; quadrant LR, doses as b44): 52%
necrotic cells, MCF-7 (MCF-7 cell line [23]; quadrant UL, doses as b44): 3%
late apoptotic cells, MCF-7 (MCF-7 cell line [23]; quadrant UR, doses as b44): 13%
IC50 (MDA-MB-231 cell line [5]): 64 ± 4.11 µg/mL (≈ 355 µM)
viable cells, MDA-MB-231 (MDA-MB-231 cell line [6]): 30%
early apoptotic cells, MDA-MB-231 (MDA-MB-231 cell line [6]): 52%
necrotic cells, MDA-MB-231 (MDA-MB-231 cell line [6]): 3%
late apoptotic cells, MDA-MB-231 (MDA-MB-231 cell line [6]): 13%
IC50 (MCF-7 cell line [7]): 40.3 ± 2.84 µg/mL (≈ 224 µM)
concentration up to which no cytotoxic activity was shown, HeLa [25]: > 100 µg/mL
concentration up to which no cytotoxic activity was shown, Bel-7402 [26]: > 100 µg/mL
concentration up to which no cytotoxic activity was shown, A375-S2 [27]: > 100 µg/mL
IC50 [10]: 149 ± 14.1 µg/mL (≈ 825 µM)
cell viability, HT-1080 ([28]; 50 µg/mL): 15%
inhibition of HT-1080 cell line ([28]; 30, 40, and 50 μg/mL): notably inhibited
